Reference: ChEMBL document CHEMBL1165965, “Synthesis and structure-activity relationships of 1,2,3,4-tetrahydropyrido[2,3-b]pyrazines as potent and selective inhibitors of the anaplastic lymphoma kinase” (Bioorg Med Chem, 2010)

What was measured:
[1] = target: T1, Phosphorylase b kinase gamma catalytic chain, liver/testis isoform (Homo sapiens) (UniProt P15735); experiment: Inhibition of PHKG2 at 1 uM
T1 sequence (whole entry): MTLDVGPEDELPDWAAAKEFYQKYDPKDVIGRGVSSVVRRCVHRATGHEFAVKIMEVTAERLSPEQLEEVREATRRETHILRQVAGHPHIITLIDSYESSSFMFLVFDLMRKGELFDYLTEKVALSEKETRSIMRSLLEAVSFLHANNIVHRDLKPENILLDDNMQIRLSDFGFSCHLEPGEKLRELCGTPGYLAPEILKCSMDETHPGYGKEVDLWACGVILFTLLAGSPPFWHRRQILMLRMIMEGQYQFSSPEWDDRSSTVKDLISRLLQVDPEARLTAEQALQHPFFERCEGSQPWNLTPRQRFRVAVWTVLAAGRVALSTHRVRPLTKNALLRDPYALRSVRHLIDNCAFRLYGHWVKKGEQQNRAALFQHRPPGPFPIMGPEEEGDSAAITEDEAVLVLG

[2] = target: T2, Mitogen-activated protein kinase kinase kinase 15 (Homo sapiens) (UniProt Q6ZN16); experiment: Inhibition of MAP3K15 at 1 uM
T2 sequence (whole entry): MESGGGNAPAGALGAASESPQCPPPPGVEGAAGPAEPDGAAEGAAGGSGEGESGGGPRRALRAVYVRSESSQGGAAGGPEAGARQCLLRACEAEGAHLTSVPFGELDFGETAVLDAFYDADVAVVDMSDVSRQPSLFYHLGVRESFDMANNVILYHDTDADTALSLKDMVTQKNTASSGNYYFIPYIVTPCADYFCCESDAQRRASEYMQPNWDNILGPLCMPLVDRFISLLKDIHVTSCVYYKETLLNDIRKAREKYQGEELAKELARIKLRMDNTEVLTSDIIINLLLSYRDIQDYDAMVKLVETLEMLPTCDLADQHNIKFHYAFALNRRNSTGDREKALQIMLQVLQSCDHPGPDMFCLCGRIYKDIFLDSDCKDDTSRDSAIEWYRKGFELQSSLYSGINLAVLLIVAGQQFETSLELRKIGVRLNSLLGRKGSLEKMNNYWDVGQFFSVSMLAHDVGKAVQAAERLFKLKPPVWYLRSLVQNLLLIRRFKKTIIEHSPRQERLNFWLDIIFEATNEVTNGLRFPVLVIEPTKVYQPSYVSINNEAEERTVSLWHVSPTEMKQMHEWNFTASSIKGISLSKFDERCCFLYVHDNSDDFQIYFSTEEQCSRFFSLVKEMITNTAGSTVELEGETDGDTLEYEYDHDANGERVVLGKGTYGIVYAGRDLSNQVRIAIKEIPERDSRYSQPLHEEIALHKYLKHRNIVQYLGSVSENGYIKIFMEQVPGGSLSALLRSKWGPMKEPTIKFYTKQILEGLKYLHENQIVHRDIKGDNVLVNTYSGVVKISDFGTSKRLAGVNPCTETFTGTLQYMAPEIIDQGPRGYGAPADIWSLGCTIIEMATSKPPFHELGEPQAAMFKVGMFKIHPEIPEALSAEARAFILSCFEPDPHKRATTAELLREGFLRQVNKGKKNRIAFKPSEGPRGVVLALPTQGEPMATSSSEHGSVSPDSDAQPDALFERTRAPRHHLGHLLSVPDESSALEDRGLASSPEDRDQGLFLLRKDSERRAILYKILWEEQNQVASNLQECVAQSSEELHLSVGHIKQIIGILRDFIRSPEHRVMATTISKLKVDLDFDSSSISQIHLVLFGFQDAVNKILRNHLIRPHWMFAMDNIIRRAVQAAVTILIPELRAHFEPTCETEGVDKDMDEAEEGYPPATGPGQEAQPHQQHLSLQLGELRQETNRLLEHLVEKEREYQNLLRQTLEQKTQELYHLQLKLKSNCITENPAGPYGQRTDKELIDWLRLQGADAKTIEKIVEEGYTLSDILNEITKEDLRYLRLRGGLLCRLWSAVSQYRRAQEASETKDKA

[3] = target: Death-associated protein kinase 2 (Homo sapiens) (UniProt Q9UIK4); experiment: Inhibition of DAPK2 at 1 uM
Chain of Death-associated protein kinase 2 (Homo sapiens) (Q9UIK4 whole entry, looked up): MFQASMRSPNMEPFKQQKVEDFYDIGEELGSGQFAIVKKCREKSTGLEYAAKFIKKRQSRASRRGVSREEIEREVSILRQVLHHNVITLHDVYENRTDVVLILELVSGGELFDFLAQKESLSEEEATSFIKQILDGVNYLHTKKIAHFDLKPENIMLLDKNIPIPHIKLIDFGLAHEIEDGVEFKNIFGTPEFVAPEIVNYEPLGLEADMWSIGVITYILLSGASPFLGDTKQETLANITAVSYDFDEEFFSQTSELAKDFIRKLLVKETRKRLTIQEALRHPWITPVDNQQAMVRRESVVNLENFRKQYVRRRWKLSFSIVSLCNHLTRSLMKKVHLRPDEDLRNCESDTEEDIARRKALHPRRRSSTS
Outline: (§1)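 Single-concentration screen using Ambit Bioscience KINOMEscan technology across a panel of 250–400 kinases. Per-kinase inhibition from this screen was summarized as S(90), the fraction of kinases inhibited by more than 90%.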

[4] = target: T3, Ephrin type-A receptor 6 (Homo sapiens) (UniProt Q9UF33); experiment: Inhibition of EPHA6 at 1 uM; outline: as §1
T3 sequence (whole entry): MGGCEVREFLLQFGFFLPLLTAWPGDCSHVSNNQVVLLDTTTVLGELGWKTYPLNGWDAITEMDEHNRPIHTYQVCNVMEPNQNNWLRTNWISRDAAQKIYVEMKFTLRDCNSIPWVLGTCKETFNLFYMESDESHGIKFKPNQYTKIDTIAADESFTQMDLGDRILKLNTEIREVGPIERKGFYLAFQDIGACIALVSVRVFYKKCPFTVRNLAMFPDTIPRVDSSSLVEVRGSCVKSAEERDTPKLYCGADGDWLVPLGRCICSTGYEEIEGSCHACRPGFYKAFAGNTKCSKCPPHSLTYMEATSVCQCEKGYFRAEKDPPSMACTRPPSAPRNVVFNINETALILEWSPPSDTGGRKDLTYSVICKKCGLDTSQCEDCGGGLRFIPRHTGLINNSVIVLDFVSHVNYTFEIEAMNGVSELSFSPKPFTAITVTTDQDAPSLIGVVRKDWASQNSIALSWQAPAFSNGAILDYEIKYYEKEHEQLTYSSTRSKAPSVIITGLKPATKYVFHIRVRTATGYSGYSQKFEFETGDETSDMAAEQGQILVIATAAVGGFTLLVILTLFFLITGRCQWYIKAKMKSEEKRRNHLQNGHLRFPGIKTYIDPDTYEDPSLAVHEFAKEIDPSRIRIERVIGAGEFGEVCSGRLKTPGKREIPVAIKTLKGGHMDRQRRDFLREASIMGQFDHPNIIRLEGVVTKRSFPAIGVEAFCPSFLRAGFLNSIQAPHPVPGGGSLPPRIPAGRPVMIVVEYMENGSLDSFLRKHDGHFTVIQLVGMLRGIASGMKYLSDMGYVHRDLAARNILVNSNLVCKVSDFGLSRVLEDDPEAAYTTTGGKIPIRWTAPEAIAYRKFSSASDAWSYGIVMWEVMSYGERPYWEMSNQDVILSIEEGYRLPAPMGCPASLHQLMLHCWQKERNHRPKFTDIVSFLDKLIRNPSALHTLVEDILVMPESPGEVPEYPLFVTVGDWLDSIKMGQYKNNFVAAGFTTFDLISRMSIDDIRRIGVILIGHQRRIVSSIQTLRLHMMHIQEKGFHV

inhibition [1]	inhibition [2]	inhibition [4]	Compound	inhibition [3]
< 50%	< 50%	< 50%	CC(=O)N1CCN(c2cc(-c3cnc4c(c3)N(Cc3cc(Cl)ccc3C(F)(F)F)CCN4)ccn2)CC1	< 50%
< 50%		< 50%	O=C(O)c1ccc(-c2cnc3c(c2)N(Cc2cc(Cl)ccc2C(F)(F)F)CCN3)cc1	< 50%
< 50%		< 50%	O=C(c1ccc(-c2cnc3c(c2)N(Cc2cc(Cl)ccc2C(F)(F)F)CCN3)cc1)N1CCCCC1	< 50%
< 50%		< 50%	COC1CCN(C(=O)c2ccc(-c3cnc4c(c3)N(Cc3cc(Cl)ccc3C(F)(F)F)CCN4)cc2)CC1	< 50%
< 50%		< 50%	O=C(c1ccc(-c2cnc3c(c2)N(Cc2cc(Cl)ccc2C(F)(F)F)CCN3)cc1)N1CCC(N2CCCC2)CC1	< 50%

The remaining lines, values behind:

Compound	inhibition [1]	inhibition [2]	inhibition [4]	inhibition [3]
CN1CCN(c2ccc(-c3cnc4c(c3)N(Cc3cc(Cl)ccc3C(F)(F)F)CCN4)cn2)CC1	< 50%	< 50%	< 50%	< 50%
CN1CCN(c2ccc(-c3cnc4c(c3)N(Cc3cc(F)ccc3F)CCN4)cn2)CC1	< 50%	< 50%	< 50%	< 50%
CN1CCN(c2ccc(-c3cnc4c(c3)N(Cc3cc(Cl)ccc3Cl)CCN4)cn2)CC1	< 50%	< 50%	< 50%	< 50%
CN1CCN(c2ccc(-c3cnc4c(c3)N(Cc3c(F)ccc(F)c3Cl)CCN4)cn2)CC1	< 50%	< 50%	< 50%	< 50%
FC(F)(F)c1ccc(Cl)cc1CN1CCNc2ncc(-c3ccnc(N4CCNCC4)c3)cc21	< 50%	< 50%	< 50%	< 50%
